In experiment [1] the test system is Cowpox virus. In words: Antiviral activity against TK- cowpox virus TK:GFP lacZ in HFF cells. In kind it is functional, organism-based.
For experiment [2], the system named is Cowpox virus. The experiment can be described thus: Antiviral activity against TK+ cowpox virus delta crmA in HFF cells. In kind it is functional, organism-based.
Experiment [3] concerns Vaccinia virus. In words: Antiviral activity against vaccinia virus in HFF cells by plaque reduction assay. As to conditions: Orthopoxvirus vaccinia. In kind it is functional, organism-based. In general terms: Plaques are areas of infected cells; plaque reduction assays count them against a control.
In experiment [4] the test system is HFF. In words: Cytotoxicity against HFF cells by neutral red uptake assay. In kind it is functional. The note with it: Homo sapiens. In outline:
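Uninfected HFF cells are incubated with various drug concentrations for 7 days at 37 °C. Viability is read by Neutral Red uptake. CC50 is the concentration that reduces uptake by 50%.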

For experiment [5], the system named is Cowpox virus. In words: Antiviral activity against cowpox virus in HFF cells by plaque reduction assay. In kind it is functional, organism-based.

For orientation: EC50 means the concentration needed to bring the measured effect to its halfway point. Higher therefore signals lower potency in that assay. Broadly, the CC50 is the concentration at which the toxic effect on the cells reaches its halfway point. Low values mean harm at low concentration, high ones better tolerance by the cells.

On to `N#CC1=C(N)OC2=C(C(=O)CCC2)C1c1cn([C@H]2C[C@@H](O)[C@@H](CO)O2)c(=O)[nH]c1=O` (stereo not given in full), for which the EC50 in experiment [1] worked out at 28 µM; in experiment [2], 0.8 µM; in experiment [3], 4.6 µM; in experiment [5], 2 µM. In addition, in experiment [4], the CC50 is more than 300 µM.
For `Nc1ccn(C[C@@H](CO)OCP(=O)(O)O)c(=O)n1` [CIDOFOVIR] the same measures were 5.2 µM, 3.3 µM, 24 µM, 40 µM and more than 317 µM.
For `O=c1[nH]c(=O)n([C@H]2C[C@H](O)[C@@H](CO)O2)cc1I` [IDOXURIDINE] the same measures were 27 µM, 0.4 µM, 6 µM, 2 µM and more than 260 µM.
